From ChEMBL document CHEMBL6177916, “Synthesis, in silico and bio-evaluation studies of new isothiocyanate derivatives with respect to COX inhibition and H2S release profiles” (RSC Med Chem, 2025)
Calls of active or inactive are those of the source. No cut-off for these calls is given here.

Key:
[1] = Induction of H2S release in PBS at pH 7.4 at 100 uM measured over 4 hrs by microplate reader based analysis; assay type: functional
How it was run: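 Compounds (DMSO-dissolved) were diluted to 100 μM final in phosphate buffer, pH 7.4, containing 1 mM L-cysteine. This was combined with a detection mix of N,N-dimethyl-1,4-phenylenediamine sulfate (20 mM) plus 1% w/v Zn(OAc)2, reacted with 30 mM FeCl3. A670 was read every 5 min until no meaningful increase was seen.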

[2] = system: RAW264.7; assay: Cytotoxicity against mouse RAW264.7 cells assessed as cell viability at 10 to 20 uM measured after 24 hrs by MTT assay; assay type: functional, cell-based; conditions: dose 10-20 µM
How it was run: (§1)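 RAW 264.7 murine macrophages were seeded at 4 × 10^5 cells per mL and grown 24 h at 37 °C. They were then stimulated with 1 μg mL−1 LPS, with or without compound (DMSO-dissolved) at 10 and 20 μM, for 24 h. MTT was added for 2 h, formazan was dissolved in DMSO, and A570/620 was read. Controls were no inhibitor/no LPS and LPS alone, with comparisons made against LPS alone. Data are ≥3 biological replicates, mean ± SEM, one-way ANOVA with Dunnett.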

[3] = system: RAW264.7; assay: Antiinflammatory activity against LPS induced mouse RAW264.7 cells assessed as decrease in cell viability at 10 to 20 uM relative to control; assay type: functional; conditions: dose 10-20 µM; how it was run: as §1
[4] = biological target: T1, Prostaglandin G/H synthase 2 (Homo sapiens, UniProt P35354); assay: Inhibition of human recombinant COX-2 using arachidonic acid as substrate at 10 uM preincubated for 10 mins followed by substrate addition and measured after 30 secs
T1 sequence (P35354 whole entry): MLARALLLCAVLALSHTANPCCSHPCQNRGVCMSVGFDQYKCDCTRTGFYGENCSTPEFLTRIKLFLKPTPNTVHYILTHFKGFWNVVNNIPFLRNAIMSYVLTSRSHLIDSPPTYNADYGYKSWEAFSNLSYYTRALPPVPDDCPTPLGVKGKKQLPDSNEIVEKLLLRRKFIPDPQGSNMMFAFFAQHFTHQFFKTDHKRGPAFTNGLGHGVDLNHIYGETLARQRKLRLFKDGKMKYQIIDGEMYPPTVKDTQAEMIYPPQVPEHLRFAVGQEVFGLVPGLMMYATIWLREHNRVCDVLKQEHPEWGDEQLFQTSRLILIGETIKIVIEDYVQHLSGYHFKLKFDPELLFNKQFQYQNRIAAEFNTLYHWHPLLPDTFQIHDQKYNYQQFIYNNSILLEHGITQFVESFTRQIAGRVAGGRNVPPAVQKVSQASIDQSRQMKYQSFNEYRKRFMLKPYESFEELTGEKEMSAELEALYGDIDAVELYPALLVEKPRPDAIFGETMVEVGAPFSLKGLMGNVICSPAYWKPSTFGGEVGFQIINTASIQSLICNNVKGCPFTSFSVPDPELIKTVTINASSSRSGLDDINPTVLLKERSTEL

Row | Compound | Activity [1] | Activity [2] | Activity [3] | IC50 [4]
1 | COc1ccc(C(=O)OCCc2ccc(N=C=S)cc2)cc1 | 11.2 µM | inactive | – | –
2 | OCCc1ccc(N=C=S)cc1 | 36.8 µM | inactive | <80% | –
3 | C[S+]([O-])CCCCN=C=S (configuration not stated) [SULFORAPHANE] | 43.5 µM | – | – | 6.35 µM
4 | O=C(OCCc1ccc(N=C=S)cc1)c1ccc(F)cc1 | 10.9 µM | – | – | –
5 | O=C(OCCc1ccc(N=C=S)cc1)c1ccccc1 | 11.3 µM | inactive | <80% | –
6 | N#Cc1cc(CCO)ccc1N=C=S | 35.7 µM | inactive | <80% | –
7 | CC(C)CC(=O)OCCc1ccc(N=C=S)cc1 | 11.7 µM | inactive | – | –
8 | OCCc1ccc(N=C=S)c(Br)c1 | 35.5 µM | inactive | <80% | –
9 | O=C(OCCc1ccc(N=C=S)cc1)c1ccc([N+](=O)[O-])cc1 | 11.5 µM | inactive | <80% | –
